For 52 compounds, IC50, inhibition and Inhibition results are on record in ChEMBL document CHEMBL1127082, “3,4-Dihydroxychalcones as potent 5-lipoxygenase and cyclooxygenase inhibitors” (J Med Chem, 1993).

Test [1] deals with T1, Polyunsaturated fatty acid 5-lipoxygenase (Rattus norvegicus, UniProt P12527).
T1 sequence (P12527 whole entry): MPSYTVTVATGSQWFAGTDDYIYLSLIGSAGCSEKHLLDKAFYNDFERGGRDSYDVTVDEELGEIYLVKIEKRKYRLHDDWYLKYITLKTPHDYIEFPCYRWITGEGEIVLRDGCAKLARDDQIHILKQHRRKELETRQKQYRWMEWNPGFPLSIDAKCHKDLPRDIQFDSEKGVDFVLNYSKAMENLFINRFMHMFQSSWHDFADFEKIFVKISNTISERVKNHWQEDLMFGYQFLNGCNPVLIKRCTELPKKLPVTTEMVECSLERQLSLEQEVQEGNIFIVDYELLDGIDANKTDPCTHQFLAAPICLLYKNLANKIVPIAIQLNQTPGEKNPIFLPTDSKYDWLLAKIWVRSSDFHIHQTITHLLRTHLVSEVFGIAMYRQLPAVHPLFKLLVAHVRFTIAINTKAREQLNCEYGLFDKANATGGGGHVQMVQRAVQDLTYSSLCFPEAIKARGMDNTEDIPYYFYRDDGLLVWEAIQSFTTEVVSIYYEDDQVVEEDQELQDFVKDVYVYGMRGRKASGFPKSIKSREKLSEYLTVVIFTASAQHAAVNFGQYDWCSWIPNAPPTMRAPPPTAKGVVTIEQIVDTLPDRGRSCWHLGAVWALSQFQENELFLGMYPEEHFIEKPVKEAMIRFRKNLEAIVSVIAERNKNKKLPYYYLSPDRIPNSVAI
Briefly: In vitro inhibition against 5-lipoxygenase in RBL-1 cells was determined. The class given is cell-based.

Test [2] has as its target Prostaglandin G/H synthase 1 (Ovis aries) (UniProt P05979). Briefly: Inhibition of Prostaglandin G/H synthase activity in sheep seminal vesicle was determined 100 uM.
The nature of test [3]: Inhibition of Prostaglandin G/H synthase activity in sheep seminal vesicle was determined. The class given is tissue-based, Ovis aries. In a few lines:
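Sheep seminal vesicle microsomes (32 μg protein) were incubated with [14C]arachidonic acid (0.1 μCi/mL) in pH 7.4 phosphate buffer containing glutathione, epinephrine and EDTA for 10 min at 37 °C. Substrate was removed by two hexane/EtOAc extractions, and aqueous-phase radioactivity was counted by scintillation.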

The species entered for test [4] is Rattus norvegicus. The test can be described thus: Inhibition of lipid peroxidation in rat liver microsomes at 1 uM. Type of test: functional. (In general: Liver microsomes are a subcellular fraction often used to study metabolism.)
The target in test [5] is Prostaglandin G/H synthase 1 (Ovis aries) (UniProt P05979). Briefly: Inhibition of Prostaglandin G/H synthase activity in sheep seminal vesicle was determined. Also on record: concentration or dose not given beside the values. The conditions noted are these: concentration not given here.
Sequence of Prostaglandin G/H synthase 1 (Ovis aries) (P05979 whole entry, looked up): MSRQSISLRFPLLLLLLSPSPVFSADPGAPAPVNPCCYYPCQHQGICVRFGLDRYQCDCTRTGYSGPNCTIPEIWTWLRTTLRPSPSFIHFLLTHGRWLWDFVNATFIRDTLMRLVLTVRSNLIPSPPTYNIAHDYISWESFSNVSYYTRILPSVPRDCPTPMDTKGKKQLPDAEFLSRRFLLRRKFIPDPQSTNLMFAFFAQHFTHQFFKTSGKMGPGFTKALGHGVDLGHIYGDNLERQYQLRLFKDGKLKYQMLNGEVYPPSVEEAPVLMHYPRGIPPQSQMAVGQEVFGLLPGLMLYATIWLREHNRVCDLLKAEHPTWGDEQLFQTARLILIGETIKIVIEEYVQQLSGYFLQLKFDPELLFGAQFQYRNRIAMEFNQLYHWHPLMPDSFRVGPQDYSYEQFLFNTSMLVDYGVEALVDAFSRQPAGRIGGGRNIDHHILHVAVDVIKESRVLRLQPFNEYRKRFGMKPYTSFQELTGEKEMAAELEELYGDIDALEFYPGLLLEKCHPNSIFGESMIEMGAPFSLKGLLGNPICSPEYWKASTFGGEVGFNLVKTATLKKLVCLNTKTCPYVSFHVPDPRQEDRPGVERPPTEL
In test [6] the test system is Mus musculus. The test can be described thus: Inhibition of arachidonic acid induced mouse ear edema at 30 ug/ear. Type of test: functional. The essentials: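 Male ICR mice (25–28 g), 4–8 per group, received the compound topically in acetone, then 1 mg arachidonic acid on the inner surface of one ear. After 1 h, swelling was taken as the weight difference between challenged and unchallenged ears. Inhibition = (C−T)/C × 100; mean ± SE; Student's t test.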

The target in test [7] is Prostaglandin G/H synthase 1 (Ovis aries) (UniProt P05979). The test can be described thus: Inhibition of Prostaglandin G/H synthase activity in sheep seminal vesicle was determined at 100 uM.
The target is the same in test [8]. The test can be described thus: Inhibition of Prostaglandin G/H synthase activity in sheep seminal vesicle was determined 100 uM. This is another data set of the same source.

With `O=C(/C=C/c1ccc(O)c(O)c1)c1ccccc1Cl`, the values for the IC50 in test [1] and in test [2] were 0.092 µM and 71 µM, respectively.

As for `Cc1ccc(C(=O)/C=C/c2ccc(O)c(O)c2)c(C)c1`, the IC50 in test [1] worked out at 0.017 µM; in test [3], 41 µM.

On to `O=C(/C=C/c1ccc(O)cc1)c1c(O)cc(O)cc1O`, for which the inhibition in test [4] was 8%; in test [5], 3.1%.

As to `Cc1cc(C)c(C(=O)/C=C/c2ccc(O)c(O)c2)c(C)c1`, the half-inhibitory concentration (IC50) in test [1] came out at 0.4 µM; in test [3] it was 280 µM.

As for `O=C(/C=C/c1ccc(O)c(O)c1)c1ccc(O)cc1O` [BUTEIN], the figures for the IC50 in test [1] and in test [2] were 0.0046 µM and 120 µM, respectively. Also, in test [4], the inhibition was found to be 40%.

`COc1ccc(C)cc1C(=O)/C=C/c1ccc(O)c(O)c1`: the IC50 in test [1] is 0.024 µM; in test [3], 30 µM. Moreover, the Inhibition in test [6] stood at 47%.

Regarding `COc1cc(/C=C/C(=O)c2ccc(Cl)cc2)ccc1O`, the IC50 was found to be 8.9 µM in test [1] and 41 µM in test [3].

Regarding `Cc1ccc(C(=O)/C=C/c2ccc(O)c(O)c2)cc1`, the IC50 was found to be 0.076 µM in test [1] and 210 µM in test [3].

In test [3], `O=C(/C=C/c1ccc(O)cc1)c1ccccc1O` displayed an IC50 of 390 µM. Moreover, the inhibition in test [4] came to 6%.

In turn, `COc1cc(C(=O)/C=C/c2ccc(O)c(O)c2)ccc1O` displayed an IC50 in test [1] of 0.009 µM. Further, the inhibition in test [7] is 14%.

Take `O=C(/C=C/c1ccc(O)c(O)c1)c1ccccc1O`: the IC50 in test [1] is 0.023 µM; in test [2] it was 44 µM. In addition, the inhibition in test [4] is 45%.

With `O=C1CCN(c2ccccc2)N1` [PHENIDONE], the Inhibition in test [6] was found to be 24.6%. The IC50 in test [3] is 80 µM.

In the case of `COc1ccc(C(=O)/C=C/c2ccc(O)c(O)c2)c(OC)c1`, the values for the IC50 in test [1] and in test [3] were 0.01 µM and 160 µM, respectively.

In the case of `O=C(/C=C/c1ccc(O)c(O)c1)c1ccccc1`, the half-inhibitory concentration (IC50) was 0.043 µM in test [1] and 34 µM in test [3]. Also, in test [4], the inhibition was 44%.

Consider `O=C(/C=C/c1ccc(O)c(O)c1)c1ccc(O)cc1`, for which the IC50 in test [3] came out at 320 µM. The inhibition in test [4] came out at 36%.

Take `COc1ccc(C(=O)/C=C/c2ccc(O)c(O)c2)cc1OC`: the results for the 50% inhibitory concentration (IC50) in test [1] and in test [3] were 0.018 µM and 140 µM, respectively.

Take `CC(C)c1ccc(O)c(C(=O)/C=C/c2ccc(O)c(O)c2)c1`: the 50% inhibitory concentration (IC50) stood at 0.004 µM in test [1] and 37 µM in test [3]. The Inhibition in test [6] is on record as 16%.

Turning to `CCOc1ccc(O)c(C(=O)/C=C/c2ccc(O)c(O)c2)c1`, the IC50 turned out to be 0.0053 µM in test [1] and 130 µM in test [3]. For the same compound, in test [6], the Inhibition came out at 42%.

In the case of `COc1ccc(C(=O)/C=C/c2ccc(O)c(OC)c2)cc1`, the IC50 in test [1] stood at 12 µM. The inhibition is 2.3% in test [4] and -7.3% in test [5].

`O=C(/C=C/c1ccc(O)cc1)c1ccc(O)cc1O` [ISOLIQUIRITIGENIN] returned an IC50 in test [1] of 35 µM. The inhibition in test [4] is 9%.

For `CCOc1ccc(OC)cc1C(=O)/C=C/c1ccc(O)c(O)c1`, the IC50 in test [1] turned out to be 0.027 µM; in test [3] it was 2 µM.

`O=C(/C=C/c1ccccc1)c1ccc(O)cc1O` [2',4'-DIHYDROXYCHALCONE] yielded an IC50 in test [3] of 280 µM. Further, the inhibition in test [4] came to 5%.

In the case of `CN(C)c1cccc(C(=O)/C=C/c2ccc(O)c(O)c2)c1`, the IC50 in test [1] worked out at 0.0098 µM; in test [3], 41 µM.

As for `Cc1ccc(C)c(C(=O)/C=C/c2ccc(O)c(O)c2)c1`, the values for the IC50 in test [1] and in test [3] were 0.016 µM and 44 µM, respectively.

With `COc1cc(/C=C/C(=O)c2ccccc2O)ccc1O`, the inhibition in test [4] amounted to 14%. The same compound had an IC50 in test [2] of 63 µM.

Regarding `CC(C)Oc1ccc(O)c(C(=O)/C=C/c2ccc(O)c(O)c2)c1`, the IC50 stood at 0.011 µM in test [1] and 140 µM in test [3].

For the compound `COc1cc(C(=O)/C=C/c2ccc(O)c(O)c2)cc(OC)c1OC`, in test [1], the IC50 is 0.016 µM. For the same compound, the inhibition in test [7] stood at 13%.

For the compound `CC(Cc1ccc(O)c(O)c1)C(C)Cc1ccc(O)c(O)c1` (centres undefined) [NORDIHYDROGUAIARETIC ACID], in test [3], half-maximal inhibition (IC50) required 210 µM.

Take `Cc1ccc(O)c(C(=O)/C=C/c2ccc(O)c(O)c2)c1`: the IC50 in test [1] amounted to 0.039 µM; in test [3], 120 µM.

With `COc1cccc(C(=O)/C=C/c2ccc(O)c(O)c2)c1`, the IC50 in test [1] was found to be 0.0065 µM; in test [3], 15 µM.

The compound `CCCCOc1ccc(O)c(C(=O)/C=C/c2ccc(O)c(O)c2)c1` had an IC50 in test [1] of 1 µM. Moreover, in test [6], the Inhibition is 33%. Also, the inhibition in test [7] came out at 4.2%.

With `COc1ccccc1C(=O)/C=C/c1ccc(O)c(O)c1`, the IC50 in test [1] amounted to 0.027 µM; in test [3], 13 µM.

`COc1cccc(OC)c1C(=O)/C=C/c1ccc(O)c(O)c1` registered an IC50 in test [1] of 0.37 µM. Besides, the inhibition in test [7] amounted to 15%.

For `CCOc1ccc(OC)c(C(=O)/C=C/c2ccc(O)c(O)c2)c1`, the figures for the IC50 in test [1] and in test [3] were 0.0038 µM and 26 µM, respectively.

As to `Cc1cccc(C(=O)/C=C/c2ccc(O)c(O)c2)c1`, the concentration for half-maximal inhibition (IC50) came to 0.027 µM in test [1] and 71 µM in test [3].

In turn, `COc1ccc(C(=O)/C=C/c2ccc(O)c(O)c2)c(O)c1` [CALYTHROPSIN] yielded an IC50 in test [3] of 65 µM.

`O=C(/C=C/c1ccc(O)c(O)c1)c1ccccc1C(F)(F)F`: the results for the IC50 in test [1] and in test [3] were 0.058 µM and 230 µM, respectively.

As for `O=C(/C=C/c1ccccc1)c1c(O)cc(O)cc1O` [2',4',6-TRIHYDROXYCHALCONE], the values for the inhibition in test [4] and in test [5] were 9% and 6.9%, respectively.

`O=C(/C=C/c1ccc(O)c(O)c1)c1cc(O)ccc1O`: the IC50 in test [1] was 0.064 µM; in test [3], 170 µM.

In the case of `Oc1c(Cc2ccccc2)ccc2ccccc12`, the 50% inhibitory concentration (IC50) in test [1] worked out at 0.0069 µM; in test [3], 24 µM. Besides, the Inhibition in test [6] is on record as 67%.

As for `COc1ccc(OC(C)C)cc1C(=O)/C=C/c1ccc(O)c(O)c1`, the values for the IC50 in test [1] and in test [3] were 0.014 µM and 60 µM, respectively. Moreover, the Inhibition in test [6] is listed as 34%.

For the compound `COc1ccc(C(=O)/C=C/c2ccc(O)c(O)c2)cc1`, the IC50 is 0.02 µM in test [1] and 490 µM in test [3].

In turn, `O=C(/C=C/c1ccc(O)c(O)c1)c1c(O)cc(O)cc1O` [3,4,2',4',6'-PENTAHYDROXYCHALCONE] came in with an IC50 in test [1] of 0.14 µM. The inhibition in test [4] amounted to 18%; in test [8], 11%.

Compound `COc1ccc(OC)c(C(=O)/C=C/c2ccc(O)c(O)c2)c1` gave an IC50 in test [3] of 9.2 µM.

As for `O=C(/C=C/c1ccc(O)c(O)c1)c1ccc(Cl)cc1`, the half-maximal inhibitory concentration (IC50) in test [1] is 0.0085 µM; in test [3], 1400 µM.

With `COc1ccc2c(c1)c(CC(=O)O)c(C)n2C(=O)c1ccc(Cl)cc1` [INDOMETHACIN], the Inhibition in test [6] is recorded as 4.8%. Further, the IC50 in test [3] amounted to 0.8 µM.

Take `CC(C)Oc1ccc(C(=O)/C=C/c2ccc(O)c(O)c2)cc1`: the 50% inhibitory concentration (IC50) in test [1] was determined as 0.041 µM. Moreover, the inhibition in test [7] amounted to 11%.

With `O=C(/C=C/c1ccc(O)c(O)c1)c1cccc(O)c1`, the IC50 in test [1] came to 0.0042 µM; in test [3], 140 µM. Also, the inhibition in test [4] came out at 24%.

With `CN(C)c1ccc(C(=O)/C=C/c2ccc(O)c(O)c2)cc1`, the IC50 in test [1] was 0.0047 µM; in test [3], 810 µM.

As for `O=C(/C=C/c1ccccc1)c1ccc(O)cc1`, the inhibition in test [4] came to 5%; in test [8] it was 20%.

The compound `O=C(/C=C/c1ccc(O)c(O)c1)c1ccc([N+](=O)[O-])cc1` came in with an IC50 in test [1] of 0.023 µM. The inhibition in test [5] worked out at 5%.

For `CCOc1ccc(OCC)c(C(=O)/C=C/c2ccc(O)c(O)c2)c1`, the IC50 in test [1] worked out at 0.0024 µM; in test [3], 24 µM. In addition, the Inhibition in test [6] was -18%.

A word on the IC50: it is the concentration needed to halve the response being measured. One may read the inhibition as the change of the read-out against control, counted positive when it falls. In general, Inhibition refers to the change of the read-out against control, counted positive when it falls.
